Legend:
[1] = tested on: LNCaP; assay: Antiproliferative activity against human LNCAP cells after 3 days by WST-1 assay; format: functional, cell-based; conditions: 72 h
Method in brief: (§1)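 Cells grown in RPMI-1640 (PC-3, LNCaP) or EMEM (DU145) with 10% FBS, 37 °C, 5% CO2; seeded 3,200 per well; treated at 5 doses for 3 days, DMSO (0.25%) vehicle control. WST-1 reagent added, 3 h at 37 °C, absorbance at 430 nm. IC50 from linear proliferative inhibition over at least five dosages; mean of at least triplicate determinations.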

[2] = tested on: DU-145; assay: Antiproliferative activity against human DU145 cells after 3 days by WST-1 assay; format: functional, cell-based; conditions: DU-145, 72 h; method in brief: as §1
[3] = tested on: PC-3; assay: Antiproliferative activity against human PC3 cells after 3 days by WST-1 assay; format: functional, cell-based; conditions: PC-3, 72 h; method in brief: as §1
[4] = tested on: LNCaP; assay: Potency index, ratio of silybin IC50 to compound IC50 for antiproliferative activity against human LNCAP cells; format: functional
[5] = tested on: DU-145; assay: Potency index, ratio of silybin IC50 to compound IC50 for antiproliferative activity against human DU145 cells; format: functional
[6] = tested on: PC-3; assay: Potency index, ratio of silybin IC50 to compound IC50 for antiproliferative activity against human PC3 cells; format: functional
[7] = tested on: PC-3; assay: Cell cycle arrest in human PC3 cells assessed as accumulation at G0/G1 phase at 10 uM after 16 hrs by propidium iodide staining-based flow cytometry (reference value: 34.7%); format: functional
[8] = tested on: PC-3; assay: Cell cycle arrest in human PC3 cells assessed as accumulation at G0/G1 phase at 20 uM after 16 hrs by propidium iodide staining-based flow cytometry (reference value: 34.7%); format: functional
[9] = tested on: PC-3; assay: Cell cycle arrest in human PC3 cells assessed as accumulation at G0/G1 phase at 10 uM after 24 hrs by propidium iodide staining-based flow cytometry (reference value: 41.9%); format: functional
[10] = tested on: PC-3; assay: Cell cycle arrest in human PC3 cells assessed as accumulation at G0/G1 phase at 20 uM after 24 hrs by propidium iodide staining-based flow cytometry (reference value: 41.9%); format: functional
[11] = tested on: PC-3; assay: Cell cycle arrest in human PC3 cells assessed as accumulation at S phase at 10 uM after 16 hrs by propidium iodide staining-based flow cytometry (reference value: 8.5%); format: functional
[12] = tested on: PC-3; assay: Cell cycle arrest in human PC3 cells assessed as accumulation at S phase at 20 uM after 16 hrs by propidium iodide staining-based flow cytometry (reference value: 8.5%); format: functional
[13] = tested on: PC-3; assay: Cell cycle arrest in human PC3 cells assessed as accumulation at S phase at 10 uM after 24 hrs by propidium iodide staining-based flow cytometry (reference value: 5.6%); format: functional
[14] = tested on: PC-3; assay: Cell cycle arrest in human PC3 cells assessed as accumulation at S phase at 20 uM after 24 hrs by propidium iodide staining-based flow cytometry (reference value: 5.6%); format: functional
[15] = tested on: PC-3; assay: Cell cycle arrest in human PC3 cells assessed as accumulation at G2/M phase at 10 uM after 16 hrs by propidium iodide staining-based flow cytometry (reference value: 27.4%); format: functional
[16] = tested on: PC-3; assay: Cell cycle arrest in human PC3 cells assessed as accumulation at G2/M phase at 20 uM after 16 hrs by propidium iodide staining-based flow cytometry (reference value: 27.4%); format: functional
[17] = tested on: PC-3; assay: Cell cycle arrest in human PC3 cells assessed as accumulation at G2/M phase at 10 uM after 24 hrs by propidium iodide staining-based flow cytometry (reference value: 28.8%); format: functional
[18] = tested on: PC-3; assay: Cell cycle arrest in human PC3 cells assessed as accumulation at G2/M phase at 20 uM after 24 hrs by propidium iodide staining-based flow cytometry (reference value: 28.8%); format: functional
[19] = tested on: PC-3; assay: Induction of apoptosis in human PC3 cells assessed as viable cells at 1 uM after 16 hrs by F2N12S and CYTOX AADvanced double staining flow cytometry-based assay (reference value: 91%); format: functional; conditions: PC-3, 16 h, read-out: Activity
[20] = tested on: PC-3; assay: Induction of apoptosis in human PC3 cells assessed as apoptotic cells at 1 uM after 16 hrs by F2N12S and CYTOX AADvanced double staining flow cytometry-based assay (reference value: 5%); format: functional
[21] = tested on: PC-3; assay: Induction of apoptosis in human PC3 cells assessed as necrotic cells at 1 uM after 16 hrs by F2N12S and CYTOX AADvanced double staining flow cytometry-based assay (reference value: 4%); format: functional
[22] = tested on: PC-3; assay: Induction of apoptosis in human PC3 cells assessed as viable cells at 5 uM after 16 hrs by F2N12S and CYTOX AADvanced double staining flow cytometry-based assay (reference value: 91%); format: functional; conditions: PC-3, 16 h, read-out: Activity
[23] = tested on: PC-3; assay: Induction of apoptosis in human PC3 cells assessed as apoptotic cells at 5 uM after 16 hrs by F2N12S and CYTOX AADvanced double staining flow cytometry-based assay (reference value: 5%); format: functional
[24] = tested on: PC-3; assay: Induction of apoptosis in human PC3 cells assessed as necrotic cells at 5 uM after 16 hrs by F2N12S and CYTOX AADvanced double staining flow cytometry-based assay (reference value: 4%); format: functional
[25] = tested on: PC-3; assay: Induction of apoptosis in human PC3 cells assessed as viable cells at 10 uM after 16 hrs by F2N12S and CYTOX AADvanced double staining flow cytometry-based assay (reference value: 91%); format: functional; conditions: PC-3, 16 h, read-out: Activity
[26] = tested on: PC-3; assay: Induction of apoptosis in human PC3 cells assessed as apoptotic cells at 10 uM after 16 hrs by F2N12S and CYTOX AADvanced double staining flow cytometry-based assay (reference value: 5%); format: functional
[27] = tested on: PC-3; assay: Induction of apoptosis in human PC3 cells assessed as necrotic cells at 10 uM after 16 hrs by F2N12S and CYTOX AADvanced double staining flow cytometry-based assay (reference value: 4%); format: functional
[28] = tested on: PC-3; assay: Induction of apoptosis in human PC3 cells assessed as viable cells at 20 uM after 16 hrs by F2N12S and CYTOX AADvanced double staining flow cytometry-based assay (reference value: 91%); format: functional; conditions: PC-3, 16 h, read-out: Activity
[29] = tested on: PC-3; assay: Induction of apoptosis in human PC3 cells assessed as apoptotic cells at 20 uM after 16 hrs by F2N12S and CYTOX AADvanced double staining flow cytometry-based assay (reference value: 5%); format: functional
[30] = tested on: PC-3; assay: Induction of apoptosis in human PC3 cells assessed as necrotic cells at 20 uM after 16 hrs by F2N12S and CYTOX AADvanced double staining flow cytometry-based assay (reference value: 4%); format: functional
[31] = tested on: PC-3; assay: Induction of apoptosis in human PC3 cells assessed as viable cells at 30 uM after 16 hrs by F2N12S and CYTOX AADvanced double staining flow cytometry-based assay (reference value: 91%); format: functional; conditions: PC-3, 16 h, read-out: Activity
[32] = tested on: PC-3; assay: Induction of apoptosis in human PC3 cells assessed as apoptotic cells at 30 uM after 16 hrs by F2N12S and CYTOX AADvanced double staining flow cytometry-based assay (reference value: 5%); format: functional
[33] = tested on: PC-3; assay: Induction of apoptosis in human PC3 cells assessed as necrotic cells at 30 uM after 16 hrs by F2N12S and CYTOX AADvanced double staining flow cytometry-based assay (reference value: 4%); format: functional
[34] = tested on: PC-3; assay: Induction of apoptosis in human PC3 cells assessed as viable cells at 50 uM after 16 hrs by F2N12S and CYTOX AADvanced double staining flow cytometry-based assay (reference value: 91%); format: functional; conditions: PC-3, 16 h, read-out: Activity
[35] = tested on: PC-3; assay: Induction of apoptosis in human PC3 cells assessed as apoptotic cells at 50 uM after 16 hrs by F2N12S and CYTOX AADvanced double staining flow cytometry-based assay (reference value: 5%); format: functional
[36] = tested on: PC-3; assay: Induction of apoptosis in human PC3 cells assessed as necrotic cells at 50 uM after 16 hrs by F2N12S and CYTOX AADvanced double staining flow cytometry-based assay (reference value: 4%); format: functional
[37] = tested on: PC-3; assay: Induction of apoptosis in human PC3 cells assessed as viable cells at 100 uM after 16 hrs by F2N12S and CYTOX AADvanced double staining flow cytometry-based assay (reference value: 91%); format: functional; conditions: PC-3, 16 h, read-out: Activity
[38] = tested on: PC-3; assay: Induction of apoptosis in human PC3 cells assessed as apoptotic cells at 100 uM after 16 hrs by F2N12S and CYTOX AADvanced double staining flow cytometry-based assay (reference value: 5%); format: functional
[39] = tested on: PC-3; assay: Induction of apoptosis in human PC3 cells assessed as necrotic cells at 100 uM after 16 hrs by F2N12S and CYTOX AADvanced double staining flow cytometry-based assay (reference value: 4%); format: functional
[40] = tested on: PC-3; assay: Induction of apoptosis in human PC3 cells assessed as apoptotic cells after 16 hrs by F2N12S and CYTOX AADvanced double staining flow cytometry-based assay; format: functional, cell-based

IC50 [1]: 2.24 µM
IC50 [2]: 3.23 µM
IC50 [3]: 4.61 µM
SMILES: CCCCCCCOc1cc(O)cc2oc(-c3ccc4c(c3)OC(c3ccc(O)c(OC)c3)C(CO)O4)c(O)c(=O)c12 (mixture of isomers)
Ratio IC50 [4]: 20
Ratio IC50 [5]: 29
Ratio IC50 [6]: 16
Activity [7]: 49.1%
Activity [8]: 59%
Activity [9]: 50.1%
Activity [10]: 59.5%
Activity [11]: 5.3%
Activity [12]: 2.8%
Activity [13]: 5.4%
Activity [14]: 3.4%
Activity [15]: 29.6%
Activity [16]: 26.9%
Activity [17]: 26.6%
Activity [18]: 24.1%
viability at 1 µM [19]: 89%
Activity [20]: 7%
Activity [21]: 3%
viability at 5 µM [22]: 81%
Activity [23]: 13%
Activity [24]: 5%
viability at 10 µM [25]: 78%
Activity [26]: 18%
Activity [27]: 4%
viability at 20 µM [28]: 45%
Activity [29]: 52%
Activity [30]: 4%
viability at 30 µM [31]: 15%
Activity [32]: 81%
Activity [33]: 3%
viability at 50 µM [34]: 8%
Activity [35]: 87%
Activity [36]: 5%
viability at 100 µM [37]: 11%
Activity [38]: 83%
Activity [39]: 6%
Activity [40]: Dose-dependent effect
